# CSN inh – CSN deneddylation inhibition. Purified CSN, SCF-Nedd8-OG deneddylation, fluorescence polarization. inhibition, % at 12.5 µM. actives 0.38% (n = 360,000). AID 651999;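 active = pattern-corrected inhibition above about 35%, with an unprinted fluorescence ratio check between 0.5 and 1.5, limit read from the data, passing the limit was not always enough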;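 also: 0% = enzyme with substrate and 100% = substrate without enzyme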
#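 Assay system: purified human Csn5 enzyme expressed in HEK293T cells; measure: % inhibition; also added: SCFSkp2-Nedd8OG substrate at 10 nM final; technique: fluorescence polarization; times: reaction 90 min, room temperature; medium: Tris buffer pH 7.5, NaCl, DTT, Tween-20, trehalose, ovalbumin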
# DNMT1 block – blocks human DNA methyltransferase DNMT1 | P26358 | DNMT1 molecular beacon, Hinp1I cleavage, fluorescence | inhibition (reported as % activation of signal), % at 10 µM | actives 0.83% (n = 360,000) | AID 588458; in the data active = inhibition above about 50%
# Target sequence (P26358 504-1616 limits assumed): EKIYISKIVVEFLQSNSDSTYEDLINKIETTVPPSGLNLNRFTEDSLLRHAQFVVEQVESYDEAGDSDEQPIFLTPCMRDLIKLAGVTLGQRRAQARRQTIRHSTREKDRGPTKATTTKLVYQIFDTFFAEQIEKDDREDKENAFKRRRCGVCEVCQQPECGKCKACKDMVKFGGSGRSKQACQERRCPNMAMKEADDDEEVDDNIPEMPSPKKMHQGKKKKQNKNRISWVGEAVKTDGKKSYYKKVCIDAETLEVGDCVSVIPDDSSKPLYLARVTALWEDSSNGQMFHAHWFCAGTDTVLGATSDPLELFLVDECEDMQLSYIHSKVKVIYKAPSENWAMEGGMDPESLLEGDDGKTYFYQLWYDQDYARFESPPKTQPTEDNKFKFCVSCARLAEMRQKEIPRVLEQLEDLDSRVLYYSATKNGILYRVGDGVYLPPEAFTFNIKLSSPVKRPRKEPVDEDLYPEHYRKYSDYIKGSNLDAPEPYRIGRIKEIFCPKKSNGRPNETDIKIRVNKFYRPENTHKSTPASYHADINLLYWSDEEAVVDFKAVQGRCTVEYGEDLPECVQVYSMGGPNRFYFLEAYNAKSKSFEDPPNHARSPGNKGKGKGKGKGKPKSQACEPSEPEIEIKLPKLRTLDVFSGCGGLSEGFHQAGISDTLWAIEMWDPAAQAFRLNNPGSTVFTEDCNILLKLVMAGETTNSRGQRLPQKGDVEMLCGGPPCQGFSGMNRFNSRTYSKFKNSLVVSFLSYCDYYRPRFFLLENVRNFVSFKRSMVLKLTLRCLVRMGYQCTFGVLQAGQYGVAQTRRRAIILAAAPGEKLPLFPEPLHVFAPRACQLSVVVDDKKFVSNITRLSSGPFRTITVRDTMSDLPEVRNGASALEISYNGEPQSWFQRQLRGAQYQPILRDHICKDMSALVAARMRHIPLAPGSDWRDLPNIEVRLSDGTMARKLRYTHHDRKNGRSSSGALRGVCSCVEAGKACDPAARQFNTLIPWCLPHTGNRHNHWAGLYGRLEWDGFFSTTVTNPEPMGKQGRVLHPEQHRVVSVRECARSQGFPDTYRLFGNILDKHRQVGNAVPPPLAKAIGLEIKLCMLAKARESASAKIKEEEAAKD
# LMPTP inh – LMPTP (human) inhibition; recombinant LMPTP-A, OMFP fluorogenic substrate, fluorescence intensity; P24666; AID 651560; inhibition, % at 20 µM; actives 0.22% (n = 360,000);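 active = compounds that cut the enzyme signal by at least half of the control window in the single-dose screen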;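 also: plate controls were DMSO wells with enzyme plus substrate for no effect and substrate without enzyme for full effect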
#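 Assay system: LMPTP-A, protein tyrosine phosphatase of low molecular weight / Medium: pH 6.0 Bis-Tris buffer with DTT and Triton X-100 / Schedule: 50 min enzyme reaction at room temperature, protected from light / Measured by: endpoint fluorescence intensity from OMFP dephosphorylation / Read-out basis: % inhibition relative to no-enzyme and uninhibited control wells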
# SUMO1 PPI mod – alters human SUMO1 binding to SIM partners; inhibition, % at 20 µM; actives 0.33% (n = 360,000); AID 602429; SUMO1 binding to a labelled peptide, TR-FRET, 1 h; in the data active = inhibition above about 37%
# STEP block – STEP (human) phosphatase inhibition; P54829; recombinant STEP, OMFP fluorogenic substrate, fluorescence; inhibition, % at 20 µM; actives 0.25% (n = 360,000);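 active = inhibition at 20 µM, scaled per plate between control wells, above about 37%, limit read from the data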;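 also: 0% = DMSO with enzyme and substrate and 100% = substrate only without enzyme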
#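 medium = Bis-Tris buffer pH 6.0, 2.5 mM DTT, 0.005% Tween 20 | test system = STEP (striatal-enriched tyrosine phosphatase) enzyme, cell-free | measure = normalized % inhibition | compound dosing = 20 µM, 1% DMSO | also added = 25 µM OMFP | schedule = reaction 20 min, ambient temperature | measured by = fluorescence read at 480 nm ex / 540 nm em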
# Scp-1 inhibitor – inhibitors of human Scp-1 phosphatase; Q9GZU7; Recombinant Scp1, phosphopeptide, malachite green phosphate absorbance; inhibition, % at 20 µM; actives 0.88% (n = 340,000); AID 493091;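 active = inhibition above about 50% at 20 µM, limit read from the data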;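 also: plate controls were DMSO wells with enzyme for no effect and wells lacking enzyme for full effect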
#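 Test system – truncated SCP-1 phosphatase (76-261aa) · Reagent – Phosphorylated 17-residue peptide substrate · Incubation – 45 min room-temperature reaction, 5 min colour, 30 min stabiliser · Detection – colorimetric phosphate reagent with accelerator and stabiliser, absorbance at 630 nm · Measure – % inhibition at 20 µM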
# Scp1 confirm – confirmation of human Scp-1 phosphatase inhibitors; actives 61% (n = 2,500); AID 540281; recombinant SCP-1 catalytic domain, phosphate release, malachite green absorbance; inhibition, % at 20 µM; shares compounds with Scp-1 inhibitor;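 also: plate controls were DMSO with enzyme for no effect and buffer wells lacking enzyme for full effect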
# MG interference – interferes with malachite green readout, flagging false Scp-1 hits; shares compounds with Scp-1 inhibitor; Colorimetric interference counterscreen, malachite green absorbance 630 nm; apparent inhibition (interference), % at 20 µM; 2,500 tested, under 10 active; AID 540313;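 also: compounds added after enzyme reaction finished so only phosphate colour detection is probed; plate controls were DMSO wells with completed Scp-1 reaction for no effect and substrate wells lacking enzyme for full effect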
# Scp-1 Tm shift – Scp-1 (human) binding by thermal shift; actives 25% (n = 1,500); AID 540329; thermal shift relative to vanadate control, % at 40 µM; shares compounds with Scp-1 inhibitor; Recombinant SCP1, Sypro Orange thermal shift Tm;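 active = substances whose mean melting-temperature shift, as a percentage of the reference inhibitor's shift, reaches about 5.3%, limit read from the data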;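 also: 0% = Tm of DMSO wells and 100% = Tm with sodium orthovanadate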
# Numbers without * were called inactive; / = not tested or not shown. Most compounds without a hit are left out; they make up all but 1.9% or so of the library.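 The calls were made as follows, unless noted: active = inhibition of at least 30% at 20 µM; inactive = the rest.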
SMILES,CSN inh,DNMT1 block,LMPTP inh,SUMO1 PPI mod,STEP block,Scp-1 inhibitor,Scp1 confirm,MG interference,others
COc1ccc([C@H]2CC(=O)C=C(c3cc(Cl)ccc3C)C2)cc1,-3,-3,3,1,3,-5,/,/,
O=C(NCCCO)c1cc([N+](=O)[O-])cc2c1C=Cc1ccccc1O2,3,-7,-2,-27,-1,98*,-3,-7,
CC12CCC(=O)N1C(C(=O)NNC(=O)c1ccc(Br)cc1)CS2 (stereo not drawn),-1,7,2,0,0,-5,/,/,
C=CCn1c(=NC(=O)c2sc3ccccc3c2Cl)sc2cc(S(N)(=O)=O)ccc21,20,33,39,-2,2,88*,78*,-9,Scp-1 Tm shift=-16
O=C(Cn1c(=O)oc2cc(S(=O)(=O)N3CCCC3)ccc21)N1CCN(c2ccccc2)CC1,10,0,0,2,5,69*,-2,-16,
CCOc1ccc(Nc2ccc(N)c(S(=O)(=O)O)c2)cc1,34,87*,74*,37*,81*,84*,66*,-13,Scp-1 Tm shift=20*
O=C(CCCC(=O)Nc1cccc(Br)c1)N/N=C/c1cc([N+](=O)[O-])ccc1O,4,1,2,-21,-2,56*,67*,-10,Scp-1 Tm shift=7.4*
O=C(COC(=O)c1cc(Br)ccc1O)NC12CC3CC(CC(C3)C1)C2,0,-3,0,2,-2,61*,-19,-17,
COc1ccccc1/C=C/C(=O)NNC(=O)c1cc(C)oc1C,-6,-2,0,-9,-1,1,/,/,
CCSc1ccc(C(=O)NCC(=O)O)cc1,2,1,0,-3,-3,-3,/,/,
O=C(N/N=C/c1ccncc1)c1ccc(NC(=O)c2ccc(Cl)cc2)cc1,12,1,11,-1,21,64*,26,-10,
CC(=O)Nc1cc(-c2cccc(C(=O)N(C)C)c2)cn2c(-c3ccc(C(C)=O)cc3)cnc12,5,1,2,-21,4,/,/,/,
O=C(N/N=C/c1ccco1)c1ccc(NC(=O)c2ccc(Cl)cc2)cc1,0,36,63*,5,10,77*,40*,-6,Scp-1 Tm shift=0
C=CCOC1COC2C(OCC=C)COC12 (stereo not drawn),5,5,-1,-2,-2,-12,/,/,
NC(=O)c1ccccc1NC(=O)/C=C/c1ccc(Cl)cc1,1,0,1,0,-2,6,/,/,
Cc1cc(NC(=O)CS(=O)(=O)c2cn(Cc3cccc(C(F)(F)F)c3)c3ccccc23)no1,31,4,1,6,1,/,/,/,
COc1ccc(NC(=O)/C(C#N)=C\c2ccc(N3CCOCC3)o2)cc1,14,23,22,-70,-13,-11,/,/,
COc1ccc(N(CC(=O)Nc2ccccc2C(N)=O)S(=O)(=O)c2ccc(C)c([N+](=O)[O-])c2)cc1,0,-7,2,-11,0,-13,/,/,
CC(=O)Nc1cccc(NC(=O)CSc2ccc(-c3ccco3)nn2)c1,5,5,5,0,1,70*,1,-21,
O=S(=O)(Nc1ccc(-c2ccc3nncn3n2)cc1)c1cccs1,-5,-1,3,-9,2,-3,/,/,
O=C(/C=C/c1ccc(Cl)cc1)NC(=S)Nc1ccccc1C(=O)O,7,5,3,-2,6,58*,67*,-13,Scp-1 Tm shift=7.8*
